HTRA1 inh: HTRA1 serine protease inhibitors, primary screen, biochemical, fluorescence polarization, HTS; Q92743; hit rate 0.5% among 340,000; recombinant HTRA1, FP-rhodamine activity-based probe; AID 504803, 2011; inhibition, % at 5.96 µM; in the data active = inhibition above about 36%;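 also: 0% = enzyme with DMSO and 100% = wells lacking enzyme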
PME-1 inh: PME-1 inhibitors via competitive probe labeling, primary screen, biochemical, fluorescence polarization, FP-Rh probe, HTS; inhibition, % at 5.9 µM; hit rate 0.53% among 320,000; recombinant PME-1;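 active = inhibition above the campaign mean of all compounds plus 3 SD, cut at about 26% in these data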;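 also: competitive labeling of PME-1 active site by serine hydrolase directed probe; 0% = PME-1 with DMSO and 100% = wells lacking PME-1 enzyme; inhibitors block probe labeling so polarization falls and inhibition rises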
TCR-CD3 inh: inhibitors of human TCR-CD3 interaction, primary screen, biochemical, fluorescence, TAMRA-labeled TCR probe | T-cell receptor (TCR) | inhibition, % at 9.4 µM | hit rate 0.37% among 360,000; in the data active = inhibition above about 19%;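 also: recombinant mutant TCR 2C K166C tagged with TAMRA read by polarization; 0% = receptor in buffer alone and 100% = receptor with positive control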
SIAE inh: human SIAE inhibitors, primary screen, biochemical, fluorescence polarization, FP-Rh probe, 1536-well HTS. Sialate O-acetylesterase (Homo sapiens), Q9HAT2. hit rate 0.69% among 370,000. SIAE FP-Rh probe binding. inhibition, % at 9.66 µM;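 active = inhibition above a cutoff: mean of compounds within the control limits plus 3 SD of those, cut at about 17% in these data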;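 also: 0% = plate median of compound wells and 100% = probe without SIAE protein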
Target sequence (Q9HAT2 whole entry, looked up): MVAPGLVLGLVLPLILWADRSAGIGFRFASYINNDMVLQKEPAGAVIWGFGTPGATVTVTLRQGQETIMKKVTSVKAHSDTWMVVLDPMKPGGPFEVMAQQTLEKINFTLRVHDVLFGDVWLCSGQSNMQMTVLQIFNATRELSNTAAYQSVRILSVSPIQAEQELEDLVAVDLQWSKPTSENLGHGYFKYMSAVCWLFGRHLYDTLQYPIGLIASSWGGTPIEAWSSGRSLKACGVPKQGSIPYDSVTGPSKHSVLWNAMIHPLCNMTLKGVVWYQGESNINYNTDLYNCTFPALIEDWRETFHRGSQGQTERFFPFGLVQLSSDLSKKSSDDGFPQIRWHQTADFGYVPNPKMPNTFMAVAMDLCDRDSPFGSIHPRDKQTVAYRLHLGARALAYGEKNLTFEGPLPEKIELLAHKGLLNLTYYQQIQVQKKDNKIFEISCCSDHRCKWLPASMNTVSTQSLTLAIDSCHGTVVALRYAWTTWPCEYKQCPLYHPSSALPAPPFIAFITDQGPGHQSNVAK
mABHD4 FP: ABHD4 inhibitors, primary screen, biochemical, fluorescence polarization, mouse; AID 720543, 2013; inhibition, % at 8.92 µM; hit rate 0.54% among 370,000; purified mABHD4, FP-Rh probe fluorescence polarization;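 active = inhibition exceeding the mean over every tested compound plus 3 SD, cut at about 30% in these data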;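 also: 0% = plate median of compound wells and 100% = S159A mutant with DMSO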
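Assay system: wild-type mouse ABHD4 protein; compound: single nominal dose of 8.92 µM, 0.89% DMSO final; schedule: 45 min + 60 min at 25 °C; measured by: FP readout, ex 525 nm / em 598 nm; evaluation: % inhibition of FP-Rh probe binding versus controls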
Fam108B inh: mouse Fam108B serine hydrolase inhibitors, primary screen, counter-screen for RBBP9 inhibitor project, biochemical, fluorescence polarization. recombinant Fam108B, FP-Rh probe fluorescence polarization. inhibition, % at 9.51 µM. hit rate 0.33% among 300,000;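 active = inhibition above the screen mean inhibition plus 3 SD, computed separately per campaign, cut at about 18% in these data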;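 also: inhibitors lower polarization as less probe binds the enzyme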
Fam108b confirm: mouse Fam108b serine hydrolase inhibitors, confirmation, counter-screen for RBBP9 inhibitor project, biochemical, fluorescence polarization, triplicate; shares compounds with Fam108B inh; recombinant Fam108b, FP-Rh probe fluorescence polarization; inhibition, % at 9.51 µM; hit rate 44% among 930; AID 1978, 2009;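 active = inhibition above a limit from the primary screen, the mean over all compounds plus 3 SD, cut at about 19% in these data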;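 also: 0% = median of active Fam108b wells and 100% = catalytically dead S170A mutant; inhibitors free the probe so polarization falls as inhibition rises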
Fam108b inh: inhibition of mouse Fam108b by HTS hits, late-stage follow-up, biochemical, gel-based ABPP, soluble recombinant form. inhibition, % at 20 µM. fluorophosphonate probe. hit rate 44% among 260. shares compounds with Fam108B inh. AID 588649, 2011; in the data active = inhibition above about 40%
Starred values were filed as active, the others as inactive; nt = no result given. This is a sample that favours compounds with a hit; in the whole collection about 1.8% have one here.

SMILES	HTRA1 inh	PME-1 inh	TCR-CD3 inh	SIAE inh	mABHD4 FP	Fam108B inh	Fam108b confirm	others
Cc1ccnc(N=Cc2nc(-c3ccccc3Br)oc2O)c1	3	-7	-10	5	5	22*	80*	Fam108b inh=75*
CCN(CC)c1ccc(C2Nc3cccc4cccc(c34)N2)c(O)c1	18	47*	-4	10	23	51*	53*	Fam108b inh=90*
COc1ccccc1N1CCN(C(=O)c2cc3c(C)nn(-c4ccccc4)c3s2)CC1	nt	nt	nt	-3	-4	nt	nt
CC1=Nc2ccccc2/C1=C/c1sc(=N)n(-c2nccs2)c1O	16	39*	nt	nt	nt	13	nt
N=c1oc2cc(O)ccc2cc1C(=O)Nc1ccc(Br)cc1	4	9	8	-2	5	33*	164*	Fam108b inh=40*
NC(=O)CC1Nc2cccc3cccc(c23)NC1=O (configuration not stated)	19	5	16	13	19	3	nt
CCOC(=O)c1sc(NC(=O)Nc2ccc(Cl)cc2)cc1C	2	20	-11	-18	-31	44*	83*	Fam108b inh=95*
COc1ccc(C=NNC(=O)c2ccccc2NS(=O)(=O)c2cccs2)cc1O	-8	nt	13	-2	14	nt	nt
N#Cc1ccc(Nc2nc(-c3ccccc3)cs2)cc1	nt	nt	2	7	15	nt	nt
CCN(c1ccccc1)S(=O)(=O)c1ccc(NC(=O)c2nc(S(C)(=O)=O)ncc2Cl)cc1	-44	17	nt	nt	nt	38*	37*	Fam108b inh=80*
Oc1ccc(-c2csc(Nc3ccccn3)n2)c(O)c1	12	14	-4	5	21	19*	12
O=C(CSc1nnc(-c2ccccc2)n1-c1ccc(Cl)cc1)Nc1ccccc1-c1ccccc1	nt	nt	nt	-4	-16	nt	nt
OCCNC(=S)Nc1ccc2nsnc2c1	10	24	-4	8	1	28*	-1
COc1ccc(/C=N/Nc2cc(C)nc3ccc(Br)cc23)cc1	-11	35*	-4	14	29	20*	-1
COc1ccc(NS(=O)(=O)c2cc(N=Nc3c(O)[nH]c(=O)[nH]c3=O)ccc2OC)cc1Br	4	nt	7	-4	18	nt	nt
CC(=O)Nc1ccc(NC2=C/C(=N/S(=O)(=O)c3cccs3)c3ccccc3C2=O)cc1	nt	22	2	13	34*	41*	40*
COc1ccc(C(=O)NNC2=Nc3cccc4cccc2c34)cc1	11	6	-2	1	24	2	nt
N#CC1=C(N)C(C#N)(C#N)[C@H](c2cccnc2)[C@H]2CN(C(=O)OCc3ccccc3)CC=C12	4	25	6	0	3	-1	nt
CC(C)(C)c1ccc(NC(=O)COC(=O)c2ccc([N+](=O)[O-])s2)cc1	21	33*	2	12	2	12	nt
COc1ccc(Oc2c(-c3cccs3)cnn(-c3ccc(C)cc3)c2=O)cc1	nt	nt	nt	8	-2	nt	nt
CC(=O)[C@]1(O)Cc2c(O)c3c(c(O)c2[C@@H](O[C@H]2C[C@H](N)[C@H](O)[C@H](C)O2)C1)C(=O)c1ccccc1C3=O	nt	72*	nt	nt	nt	71*	73*	Fam108b inh=20
CC(NC(=O)Cc1ccccc1)C1COc2ccccc2O1 (configuration not stated)	0	1	-1	-2	-2	125*	-1
CN1CCN(c2ccc(NC(=O)c3ccc(-c4ccc(Br)cc4)o3)cc2)CC1	14	30*	5	12	17	16	nt
C=C(C)Cn1c(SCC(=O)N/N=C/c2c(O)ccc3ccccc23)nc2ccccc2c1=O	9	-10	12	9	1	29*	-15
COC(=O)C1CN(C2CCCC2)CCS(=O)(=O)N1Cc1cn(Cc2ccc(Cl)cc2)nn1 (configuration not stated)	nt	nt	nt	3	-2	nt	nt
SMILES	HTRA1 inh	PME-1 inh	TCR-CD3 inh	SIAE inh	mABHD4 FP	Fam108B inh	Fam108b confirm	others
COc1cccc(N=Nc2c(=O)[nH]n3c(=O)c4c([nH]c23)CCC4)c1	4	36*	5	5	13	5	nt
COc1cc(/C=N/Nc2nc3c(c(=O)n(C)c(=O)n3C)n2Cc2ccccc2)ccc1OC(=O)c1ccco1	-2	39*	-5	21*	0	19*	-10
CCCCNC(=O)Oc1c(Br)cc2sc(=O)oc2c1Br	nt	-10	nt	nt	nt	26*	1
Cc1ccc(/C=C2\SC(=S)N(CCC(=O)NNC(=O)c3cccc(O)c3)C2=O)cc1	-57	-65	6	-113	-89	-57	nt
COc1ccc2c(c1)[nH]c1c(N3CCN(Cc4ccc5c(c4)OCO5)CC3)ncnc12	-10	26*	1	0	5	10	nt
CCOc1cc(/C=C2\N=C(SC)SC2=O)cc([N+](=O)[O-])c1OC(C)=O	20	14	nt	nt	nt	22*	7
Cc1[nH]c2ccccc2c1/C=N/NC(=O)c1cccc(S(=O)(=O)Nc2cccc(C(F)(F)F)c2)c1	31	21	5	19*	-21	40*	32*
COc1ccc(C(=O)C[n+]2ccc3c(c2)nc(Cc2ccccc2)n3C)cc1	nt	nt	nt	-2	4	nt	nt
Cc1ccc(NC(=O)c2ccc(S(=O)(=O)NCc3cccnc3)cc2)cc1C	-8	5	9	-2	5	-3	nt
Cc1ccccc1Nc1c(-c2ccccn2)nc2ccccn12	8	2	2	10	12	2	nt
c1ccc(COCCC2CO2)cc1 (configuration not stated)	nt	-4	nt	nt	nt	-1	nt
O=S1(=O)c2c(cccc2N2CCSCC2)Oc2ccccc2CN1Cc1cn(Cc2ccccc2C(F)(F)F)nn1	nt	nt	nt	-11	-12	nt	nt
O=C1C(Nc2ccccc2)=CC(=NS(=O)(=O)c2cccs2)c2ccccc21	nt	nt	nt	nt	nt	nt	nt	Fam108b inh=0
O=C(NC1CCCCN(Cc2ccc(Cl)cc2)C1=O)C(c1ccccc1)c1ccccc1 (configuration not stated)	nt	nt	nt	-7	-4	nt	nt
Cc1cc(O)c(CN(C)C)c2c1C(=O)/C(=C/c1ccco1)O2	-3	-2	4	16	14	-1	nt
O=C1[C@@H]2Cc3c([nH]c4ccccc34)C(c3ccccc3)N2C(=O)CN1C1CC1 (some centres not stated)	2	27*	1	8	-8	19*	6

Bioassay records: PubChem, The Scripps Research Institute Molecular Screening Center
